KCNQ1 pot = human KCNQ1 channel potentiation or activation. B-score at 10 µM. P51787. actives 0.35% (n = 310,000). CHO-K1 KCNQ1, thallium flux FluxOR fluorescence; stronger effect = higher value;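 active = fluorescence ratio B-score, a plate-corrected score, at least three library SD, with initial intensity B-score within 5 SD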
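Doses: Single concentration per compound, DMSO matched to controls | Test system: KCNQ1-transfected CHO-K1 cells | Timing: 90 min dye loading and 20 min compound exposure, both at room temperature | Measured by: Kinetic FluxOR thallium fluorescence, 10-s 1-Hz baseline, 110-s post-stimulus read | Medium: Assay buffer with matched DMSO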
AI-2 QS modul = modulators of Vibrio harveyi AI-2 quorum sensing system. Vibrio harveyi JMH597 AI-2 luminescence/OD600 ratio, 9 h; stronger effect = lower value; strain lacks LuxN and CqsS sensors; 0 = neutral-control median. activity change, % at 7.5 µM. actives 0.4% (n = 300,000). AID 2094; in the data active = activity change below about -75%, passing the limit was not always enough;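 also: luminescence divided by OD600 gain over 9 h not by final OD600 alone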
hERG rescue = shields human hERG channel from block by proarrhythmic agents; Q12809; CHO-hERG, FluxOR thallium flux, dofetilide IC70 present; activation (rescue from dofetilide block), less the hit threshold, % at 10 µM; actives 0.51% (n = 310,000); AID 1511;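 active = activation above the mean of controls blocked by dofetilide plus 5 SD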;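 also: thallium influx through hERG after potassium depolarization seen as dye fluorescence rise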
KCNQ1 block = blocks the human KCNQ1 potassium channel; P51787; CHO-K1 KCNQ1, FluxOR thallium flux fluorescence; stronger effect = higher value; B-score at 10 µM; actives 1.3% (n = 310,000); AID 2642;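 active = compounds whose thallium flux B-score, printed positive for inhibition, exceeds three library SD while starting fluorescence stays within three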;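 also: channel opened by potassium depolarization with thallium stimulus after 20 min compound exposure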
SUMO Mot1 rescue = SUMOylation pathway inhibition by Mot1-301 growth rescue; AID 2716; S. cerevisiae Mot1-301 growth rescue, ATP luminescence, 38.5C; percent above DMSO median, 100 means doubled; actives 1% (n = 320,000); growth rescue, % at 18.8 µM;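 active = every valid replicate shows activation above 250% relative to neutral control wells; inactive = the rest, any valid replicate at or below 250%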
KCC2 mod = modulates chloride dependent transport by human KCC2; B-score of Tl+ flux slope (higher = more flux/activation; lower = inhibition) at 10 µM; Q9H2X9; actives 2.2% (n = 190,000); KCC2 cells, thallium flux FluoZin-2 fluorescence;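 active = thallium flux slope and its plate-corrected score both differing from the plate sample mean at a set confidence after two filtering rounds, in either direction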;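 also: slope of fluorescence scaled to starting intensity during 10 to 20 s after thallium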
KCNQ1 inh valid = confirmation of human KCNQ1 potassium channel inhibitors; shares compounds with KCNQ1 block; KCNQ1 cell line, FluxOR thallium flux fluorescence; inhibition, % at 10 µM; actives 93% (n = 1,600);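 active = primary screen active, with duplicate mean exceeding buffer control mean plus 3 SD of buffer wells, cut at about 28% in these data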
CHO KCNQ1 ctr = KCNQ1 inhibitor counter-screen hit in parental CHO cells; shares compounds with KCNQ1 block; parental CHO-K1, FluxOR thallium flux fluorescence ratio; stronger effect = lower value; zero means no signal rise above baseline; fluorescence ratio (Tl flux) at 10 µM; actives 21% (n = 1,600);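 active = mean of duplicate thallium-flux fluorescence ratios in parental host cells more than 5 SD below the buffer control mean, cut at about 0.38 in these data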;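 also: ratio is peak minus minimum fluorescence divided by baseline fluorescence; actives read low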
KCNQ1 ephys val = human KCNQ1 inhibition validated by electrophysiology | actives 20% (n = 490) | calls only at 10 µM | KCNQ1-CHO cells, automated patch clamp current | AID 624120 | shares compounds with KCNQ1 block;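 active = KCNQ1 current drop exceeding 3 SD of negative control wells, seen in both duplicate runs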;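 also: steady state current during a 2 s step from -80 to +40 mV; negative values mean current inhibition and positive values mean potentiation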
KCNQ2 spec = KCNQ1 inhibitor that also blocks rat KCNQ2 channel; KCNQ2 cells, FluxOR thallium flux fluorescence; inhibition, % at 10 µM; actives 71% (n = 1,600); shares compounds with KCNQ1 block;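 active = mean percent inhibition of the KCNQ2 thallium signal more than 5 SD above the buffer-only control wells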;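 also: KCNQ2 expressed in CHO cells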
KCNQ1-KCNE1 inh = KCNQ1 inhibitor that also blocks human KCNQ1/KCNE1 channel; inhibition, % at 10 µM; shares compounds with KCNQ1 block; KCNQ1/KCNE1 cells, FluxOR thallium flux fluorescence; actives 77% (n = 1,600);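 active = mean percent inhibition of duplicate wells above the buffer-only control mean plus 3 SD of those controls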
Of the large screens only hits and unclear results are named; the others gave an inactive call (follow-up assays come after a bar, where shown). An excerpt weighted towards active compounds, which were near 4.2% of everything screened.

Cc1ccc(NC(=O)CNc2ccc(Cl)c(Cl)c2)cc1S(=O)(=O)N(C)C	none
Cc1cccc(N2CCN(C(=O)CCCn3c(=O)c4cccn4c4cccnc43)CC2)c1C	none (no result: KCC2 mod)
Cc1cc(C)c2c(-n3cccc3)c(C(=O)NNS(=O)(=O)c3ccc(Cl)cc3)sc2n1	none (no result: KCC2 mod)
COc1ccc(-c2c(C(F)(F)F)nn(C)c2NC(C)=O)cc1	none
COc1ccc(-c2cc(C(=O)Nc3cccc(S(=O)(=O)NCc4ccco4)c3)c3ccccc3n2)cc1OC	none
Cc1ccccc1CSCCNC(=S)Nc1ccccc1	KCNQ1 block 8 | KCNQ1 inh valid 62 | CHO KCNQ1 ctr inactive | KCNQ2 spec 82% | KCNQ1-KCNE1 inh 72%
CC1CCN(CCCNC(=O)c2ccc3c(Cl)c4c(nc3c2)CCCC4)CC1	none (no result: SUMO Mot1 rescue)
CC(C)(C#N)NC(=O)C1CCCN1S(=O)(=O)c1ccc2ccccc2c1 (stereo not given)	none (no result: AI-2 QS modul, KCC2 mod)
S=C(NCCSCc1ccc(Cl)cc1Cl)Nc1ccccc1	KCNQ1 block 6 | KCNQ1 inh valid 48 | CHO KCNQ1 ctr inactive | KCNQ2 spec 111% | KCNQ1-KCNE1 inh 36%
CCOC(=O)C1(CC2CC2)CCN(Cc2cnc(-c3ccccc3C)nc2)CC1	KCNQ1 block 7, SUMO Mot1 rescue 946 | KCNQ1 inh valid inactive | CHO KCNQ1 ctr inactive | KCNQ2 spec 78% | KCNQ1-KCNE1 inh inactive
S=C(NCc1ccccc1)NC1CCCc2ccccc21 (stereo not given)	KCNQ1 block 8 | KCNQ1 inh valid inactive | CHO KCNQ1 ctr inactive | KCNQ2 spec 66% | KCNQ1-KCNE1 inh inactive
Cc1cc(C2(c3ccc(O)c(C)c3)C(=O)Nc3ccccc32)ccc1O	KCNQ1 block 7 | KCNQ1 inh valid inactive | CHO KCNQ1 ctr inactive | KCNQ2 spec inactive | KCNQ1-KCNE1 inh inactive
COc1ccc([N+](=O)[O-])cc1N(CC(=O)NCCCOC(C)C)S(C)(=O)=O	none
Cc1cccc2c(N=Nc3ccc(S(=O)(=O)Nc4ccc(Cl)cc4)cc3[N+](=O)[O-])c(O)[nH]c12	none
COc1cc(NC(=O)c2ccnnc2)cc(C(=O)Nc2cccc(C(F)(F)F)c2)c1	KCNQ1 block 9 | KCNQ1 inh valid 92 | CHO KCNQ1 ctr inactive | KCNQ2 spec 111% | KCNQ1-KCNE1 inh 117%
S=c1[nH]nc(COc2ccccc2)n1/N=C/c1ccccc1Br	none (no result: KCC2 mod)
O=C(O)c1ccc(/C=N/Nc2ccc(C(F)(F)F)cn2)cc1	none (no result: SUMO Mot1 rescue)
CCOc1ccccc1NC(=O)C(OC(=O)c1cc(C)oc1C)c1ccccc1 (stereo not given)	KCNQ1 block 6 | KCNQ1 inh valid 82.0 | CHO KCNQ1 ctr 0.334 | KCNQ2 spec 105.3% | KCNQ1-KCNE1 inh 86.0%
Cc1ccc(-c2cc3ccccc3nc2N2CCCC2)cc1	KCNQ1 block 12 (no result: KCC2 mod) | KCNQ1 inh valid 117.5 | CHO KCNQ1 ctr inactive | KCNQ1 ephys val inactive | KCNQ2 spec 86.7% | KCNQ1-KCNE1 inh 194.5%
O=C(NCCN1CCN(Cc2ccccc2)CC1)c1ccc(CS(=O)(=O)c2ccc(Br)cc2)o1	none (no result: KCC2 mod)
CC(C)CCNC(=O)CCCCn1c(=O)[nH]c2ccsc2c1=O	none
NS(=O)(=O)c1ccc(CNC(=O)/C=C/c2ccco2)cc1	none
O=C(c1ccc(CS(=O)c2ccc(F)cc2)o1)N1CCN(C2CCCCC2)CC1 (stereo not given)	none (no result: KCC2 mod)
COc1ccc(CN2CSC(=S)N(Cc3ccccc3)C2)cc1	none (no result: KCC2 mod)
CC1Sc2ccc(S(=O)(=O)N3CCC(C(=O)NCC(C)c4ccccc4)CC3)cc2NC1=O (stereo not given)	KCNQ1 block 7 (no result: KCC2 mod) | KCNQ1 inh valid 56.0 | CHO KCNQ1 ctr inactive | KCNQ2 spec inactive | KCNQ1-KCNE1 inh inactive
CCOC(=O)CSC1=C(C#N)C(c2ccco2)C(C(=O)Nc2cccc(C(F)(F)F)c2)=C(C)N1 (stereo not given)	KCNQ1 block 8 | KCNQ1 inh valid 145 | CHO KCNQ1 ctr inactive | KCNQ1 ephys val inactive | KCNQ2 spec 125% | KCNQ1-KCNE1 inh active
N#Cc1c(N2CCN(C(=O)c3ccccc3Cl)CC2)nc(-c2ccccc2)c2c1CCCC2	KCNQ1 block 8 | KCNQ1 inh valid 92 | CHO KCNQ1 ctr 0.34 | KCNQ2 spec 102% | KCNQ1-KCNE1 inh 117%
O=C(/C=C/c1cccc(Cl)c1)NCCCN1CCOCC1	none (no result: KCC2 mod)
O=C(Nc1cccc(F)c1)N(Cc1ccc(Cl)cc1)CC(O)C(F)(F)F (stereo not given)	KCNQ1 block 8 | KCNQ1 inh valid 72 | CHO KCNQ1 ctr inactive | KCNQ2 spec inactive | KCNQ1-KCNE1 inh 56%
CCOc1cccc(N(C(=O)C2COc3ccccc3O2)C(C(=O)NC2CCCCC2)c2ccc(O)cc2)c1 (stereo not given)	none
COc1ccc(C(=O)Nc2ccc(NC(=O)Cc3ccccc3)cn2)cc1	none (no result: KCC2 mod)
C=CCn1c(SCc2c(C)noc2C)nc2sc3c(c2c1=O)CCCC3	KCNQ1 block 7 | KCNQ1 inh valid 80.5 | CHO KCNQ1 ctr inactive | KCNQ2 spec 90.3% | KCNQ1-KCNE1 inh 146.0%
COc1ccc2oc(/C=C/N(C)C)c(C(=O)c3ccc(Cl)cc3)c2c1	KCNQ1 block 6 | KCNQ1 inh valid 114 | CHO KCNQ1 ctr 0.35 | KCNQ2 spec 139% | KCNQ1-KCNE1 inh 145%
Nc1ncnc2c1ncn2[C@@H]1O[C@H](CNCc2ccccc2OCC(=O)N2CCCCC2)[C@@H](O)[C@H]1O	none (no result: KCNQ1 pot, AI-2 QS modul, hERG rescue, KCNQ1 block, KCC2 mod)
Cc1ccc(N(C(=O)Nc2ccccc2)C2=NCCC2)cc1	none
O=C(Nc1ccc(F)cc1)C(NC1CCCCC1)c1ccccc1 (stereo not given)	KCNQ1 block 7 | KCNQ1 inh valid 76 | CHO KCNQ1 ctr inactive | KCNQ2 spec 65% | KCNQ1-KCNE1 inh 105%
Cc1cc(C)nc(SCC(=O)Nc2ncc3c(n2)CC(C)(C)CC3=O)n1	none
